Source: PubChem BioAssay
PAFAH1B3 FP inh = PAFAH1B3 (human) inhibition; AID 492972; recombinant PAFAH1B3, FP-rhodamine probe, fluorescence polarization; inhibition, % at 3.39 µM; Q15102; hit rate 0.28% among 340,000;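 active = inhibition above the screen-wide average of all tested compounds plus 3 SD, cut at about 25% in these data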;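 also: 0% = enzyme with DMSO only and 100% = wells lacking PAFAH1B3 protein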
PAFAH1B2 FP inh = inhibitors of human PAFAH1B2; inhibition, % at 3.39 µM; recombinant PAFAH1B2, FP-rhodamine activity probe, fluorescence polarization; AID 492953; P68402; hit rate 1.2% among 340,000;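 active = inhibition above the mean of all tested compounds plus 3 SD, cut at about 24% in these data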;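 also: 0% = enzyme with DMSO and 100% = wells lacking PAFAH1B2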
ASAP1 GAP inh = ASAP1 ArfGAP inhibition; ASAP1-stimulated ARF1 GTP hydrolysis, GDP FP detection; inhibition, % at 16.5 µM; hit rate 0.19% among 360,000; AID 624377; in the data active = inhibition above about 25%;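 also: 0% = vehicle with enzyme and substrate and 100% = no enzyme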
pPAFAH FP inh = pPAFAH (human) enzyme inhibition; AID 463082; Q13093; recombinant pPAFAH, FP-rhodamine probe fluorescence polarization; hit rate 1.5% among 330,000; inhibition, % at 3.39 µM;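 active = inhibition above the mean inhibition across the screen plus 3 SD, cut at about 25% in these data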;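 also: inhibitors block binding of the rhodamine activity-based probe so polarization drops; 0% = enzyme with DMSO and 100% = wells lacking pPAFAH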
Target sequence (Q13093 whole entry, looked up): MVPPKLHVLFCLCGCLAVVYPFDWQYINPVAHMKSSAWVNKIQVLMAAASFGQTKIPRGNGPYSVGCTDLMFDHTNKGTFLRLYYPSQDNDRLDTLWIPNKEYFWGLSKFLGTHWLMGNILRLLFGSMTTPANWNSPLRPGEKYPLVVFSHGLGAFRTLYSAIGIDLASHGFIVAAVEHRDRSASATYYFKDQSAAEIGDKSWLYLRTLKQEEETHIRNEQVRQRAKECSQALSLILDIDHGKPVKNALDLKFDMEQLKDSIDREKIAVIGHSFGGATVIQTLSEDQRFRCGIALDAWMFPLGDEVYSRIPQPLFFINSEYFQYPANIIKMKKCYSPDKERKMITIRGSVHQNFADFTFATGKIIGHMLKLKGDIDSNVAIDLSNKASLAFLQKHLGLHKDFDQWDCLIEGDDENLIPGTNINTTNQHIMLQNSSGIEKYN
ARFGAP1 inhibitor = rat ARFGAP1 inhibition; AID 651572; Q62848; Arfgap1-stimulated ARF1 GTP hydrolysis, GDP FP detection; inhibition, % at 16.5 µM; hit rate 0.26% among 360,000;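 active = inhibition above a per-plate limit, mean inhibition of low control wells plus 3 SD, cut at about 25% in these data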;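 also: 0% = DMSO wells with enzyme and 100% = wells lacking Arfgap1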
Target sequence (Q62848 1-136 limits assumed): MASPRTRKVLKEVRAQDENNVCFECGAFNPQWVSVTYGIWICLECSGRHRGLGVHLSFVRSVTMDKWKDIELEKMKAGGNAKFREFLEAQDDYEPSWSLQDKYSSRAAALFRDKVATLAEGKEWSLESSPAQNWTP
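Assay system: purified rat His6-Arfgap1 residues 1-136 (GAP domain); Reagent: human Δ17 ARF1 bound to GTP; Dosing: 16.5 µM single point, 1.26% DMSO; Times: GTP hydrolysis reaction 2 h at 25 °C; Signal: FP, GDP Alexa 633 tracer displaced from anti-GDP antibody, 620/688 nm; Measure: % inhibition from polarization.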
PAFAH2 inh = PAFAH2 (human) inhibition. recombinant PAFAH2, FP-rhodamine activity probe, fluorescence polarization. inhibition, % at 3.39 µM. hit rate 0.99% among 340,000;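 active = inhibition above the mean over all tested compounds plus 3 SD, cut at about 30% in these data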;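 also: inhibitors block probe labeling of enzyme so polarization drops; 0% = enzyme with DMSO and 100% = wells lacking PAFAH2 protein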
PAFAH2 confirm = PAFAH2 (human) inhibition, confirmed. shares compounds with PAFAH2 inh. recombinant PAFAH2, FP-rhodamine activity probe, fluorescence polarization. inhibition, % at 3.39 µM. hit rate 65% among 2,300. AID 493030;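 active = mean inhibition over three repeats above a set limit taken from the earlier primary screen, cut at about 30% in these data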;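 also: inhibitor blocks binding of rhodamine activity probe so polarization falls; 0% = enzyme with DMSO and 100% = wells lacking PAFAH2 protein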
* marks the source's active call; other numbers are inactive results; nt = not tested or not shown. This is a sample that favours compounds with a hit; in the whole collection about 2.7% have one here.

SMILES	PAFAH1B3 FP inh	PAFAH1B2 FP inh	ASAP1 GAP inh	pPAFAH FP inh	ARFGAP1 inhibitor	PAFAH2 inh	PAFAH2 confirm
COC(=O)[C@]12C[C@H](CC(=O)NCCCCc3ccccc3)C(=O)N(CCC3=CCCCC3)C1=C[C@H](COCc1ccccc1)O[C@@H]2C	nt	nt	11	nt	-1	nt	nt
O=C(CNCCc1ccc(F)cc1)Nc1cc(F)ccc1F	11	7	-7	3	4	2	nt
c1csc(-c2cc(N3CCCCC3)c3ccccc3n2)c1	9	3	-12	2	10	-2	nt
Oc1cc(NCc2ccc(F)cc2)cc2cccnc12	18	4	-2	7	-5	5	nt
O=C(NCCc1ccc(F)cc1)c1ccc2c(=O)n3c(nc2c1)CCC3	1	0	-16	2	3	-1	nt
Cc1ccc(C(=O)O/N=C2\CCS(=O)(=O)c3sccc32)cc1	-2	0	-8	6	0	88*	83*
O=C(OCC(=O)c1ccc[nH]1)c1ccc(C(F)(F)F)cc1	11	0	-7	19	1	3	nt
CN(Cc1ccccc1)c1ccc(C(CC(N)=O)NC(=O)c2ccccc2)cc1[N+](=O)[O-] (stereo not drawn)	-1	-7	2	8	5	-2	nt
CC(=O)n1cc(/C=N/NC(=O)c2ccccc2Cl)c2ccccc21	8	3	nt	2	nt	6	nt
O=C(COC(=O)c1ccc2c(c1)OCCO2)Nc1ccc(F)cc1	13	1	-3	nt	4	81*	82*
Cc1ccsc1C(=O)OCC(=O)NC1CCCC1	-3	3	-6	21	-6	63*	47*
C/C(=N\NC(=O)c1ccc(C)cc1C)c1ccc2c(c1)OCO2	4	2	9	0	3	-6	nt
COc1ccc(N(CC(=O)Nc2cc(C)cc(C)c2)S(=O)(=O)c2ccccc2[N+](=O)[O-])c(OC)c1	-5	-1	3	2	17	-6	nt
CCOC(=O)N[C@H](C(=O)N1CCC[C@H]1C(=O)NCCc1ccccc1Cl)C1CCCCC1	nt	nt	-19	nt	1	nt	nt
CCCN(C(=O)c1cn(C)c(=O)c2ccccc12)c1ccccc1C	4	6	-1	4	-4	0	nt
O=C(COC(=O)C1CC2C=CC1C2)Nc1cccc(S(=O)(=O)N2CCCCCC2)c1 (stereo not drawn)	12	3	5	16	2	36*	24
CN1CCCCC(NC(=O)c2cccc(F)c2)C1=O (stereo not drawn)	nt	nt	11	nt	2	nt	nt
NC(=O)c1ncn([C@@H]2O[C@H](C(=O)N[C@H](Cc3ccccc3)C(=O)O)[C@@H](O)[C@H]2O)n1	nt	nt	-9	nt	-4	nt	nt
COc1ccc(C(=O)OCc2nnc(-c3ccccc3)o2)cc1S(=O)(=O)N1CCOCC1	0	0	5	-4	1	79*	71*
O=C(COc1ccc(Br)cc1)Nc1nnc(C2CC2)s1	-8	-10	4	5	2	7	nt
N#Cc1c(N)nc2c(c1N)CC(=O)N2c1ccccc1-c1ccccc1	11	3	3	0	10	-2	nt
Cc1cc(=O)[nH]c(SCc2cccc3ccccc23)n1	8	4	-2	0	6	35*	25
O=C(NC(Nc1nc2ccc([N+](=O)[O-])cc2s1)(C(F)(F)F)C(F)(F)F)c1cccnc1	10	5	-2	7	6	-3	nt
COc1ccc(/C=C/c2nc3ccccc3c(=O)o2)cc1	3	11	11	-6	9	62*	57*
Cc1ccc(C(=O)COC(=O)c2ccc(Cl)c(N)c2)s1	8	-2	1	7	-5	32*	22
SMILES	PAFAH1B3 FP inh	PAFAH1B2 FP inh	ASAP1 GAP inh	pPAFAH FP inh	ARFGAP1 inhibitor	PAFAH2 inh	PAFAH2 confirm
N/C(=N\OC(=O)c1ccc(F)cc1)c1ccccc1	6	4	3	2	-17	5	nt
COc1ccc(C(=O)OCC(=O)NCc2cccs2)c(OC)c1OC	13	7	-19	6	6	72*	65*
O=C(OCC(=O)c1ccc(Cl)s1)c1ccc(CO)cc1	5	5	-1	-1	19	61*	51*
CC(=O)Nc1cccc(C(=O)OCC(=O)Nc2ccc(Cl)cn2)c1	3	1	-1	-2	-1	44*	33*
CC(OC(=O)/C=C/c1cccs1)C(=O)Nc1ccc(C(N)=O)cc1 (stereo not drawn)	11	-3	-18	4	-1	-1	nt
O=[N+]([O-])c1cc(Cl)cc(/C=N/Nc2nc3ccccc3s2)c1O	18	5	-4	13	2	65*	46*
CC(NC(=O)COC(=O)C1CC1C)c1cccc(Cl)c1 (stereo not drawn)	7	0	1	7	20	36*	23
O=C(COC(=O)c1ccc(Br)cc1)NCc1ccc(F)cc1	10	0	4	20	-6	42*	27
CCN(CC)C(=O)C1=C(C)N(Cc2ccccc2)C(=O)C(CC(=O)NC2CC2)C1 (stereo not drawn)	nt	nt	-4	nt	-6	nt	nt
COc1ccccc1/C=C1\SC(=S)N(NS(=O)(=O)c2ccccc2)C1=O	11	3	-9	3	-21	2	nt
COc1ccc(S(=O)(=O)N2CCCCCC2)cc1NC(=O)CN1C(=O)NC(C)(c2ccc(C)cc2)C1=O (stereo not drawn)	9	-3	3	13	1	-2	nt
O=C(COC(=O)/C=C/c1ccccc1)NCc1cccs1	4	4	-3	6	18	61*	47*
CC(=O)c1c(C)[nH]c(C(=O)OCC(=O)Nc2ccccc2Cl)c1C	10	1	-6	-4	5	33*	20
O=C(COC(=O)/C=C/c1ccccc1)NCc1ccc(Cl)cc1	8	1	3	9	3	34*	34*
C#CCNC(=O)C[C@H]1C[C@@]2(C(=O)OC)C(=C[C@H](C(C)(C)C)O[C@@H]2C)N(Cc2ccccc2)C1=O	nt	nt	9	nt	3	nt	nt
COc1ccc(C(=O)OCC(=O)NC(C)CCc2ccccc2)c(OC)c1 (stereo not drawn)	12	12	-3	2	18	49*	22
COc1cccc(NC(=O)COC(=O)c2ccc(F)cc2F)c1	2	4	-1	21	-7	73*	61*
CCOc1cc(C(=O)OC(C(=O)NC(=O)NC)c2ccccc2)ccc1OCC(=O)N1CCOCC1 (stereo not drawn)	7	5	17	1	2	1	nt
COc1ccccc1/C=C/C(=O)OCC(=O)NC1CC1	8	3	-7	nt	-1	64*	64*
